sPLA2-III inh: Inhibits HGIII-sPLA2 liposome hydrolysis, primary screen. hit rate 0.56% among 370,000. inhibition, % at 12.2 µM. QFRET BODIPY PC-A2 liposome hydrolysis, fluorescence. Q9NZ20;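 active = inhibition above mean plus 3 SD of compounds lying within the high and low control bounds, cut at about 19% in these data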
Target sequence (Q9NZ20 whole entry, looked up): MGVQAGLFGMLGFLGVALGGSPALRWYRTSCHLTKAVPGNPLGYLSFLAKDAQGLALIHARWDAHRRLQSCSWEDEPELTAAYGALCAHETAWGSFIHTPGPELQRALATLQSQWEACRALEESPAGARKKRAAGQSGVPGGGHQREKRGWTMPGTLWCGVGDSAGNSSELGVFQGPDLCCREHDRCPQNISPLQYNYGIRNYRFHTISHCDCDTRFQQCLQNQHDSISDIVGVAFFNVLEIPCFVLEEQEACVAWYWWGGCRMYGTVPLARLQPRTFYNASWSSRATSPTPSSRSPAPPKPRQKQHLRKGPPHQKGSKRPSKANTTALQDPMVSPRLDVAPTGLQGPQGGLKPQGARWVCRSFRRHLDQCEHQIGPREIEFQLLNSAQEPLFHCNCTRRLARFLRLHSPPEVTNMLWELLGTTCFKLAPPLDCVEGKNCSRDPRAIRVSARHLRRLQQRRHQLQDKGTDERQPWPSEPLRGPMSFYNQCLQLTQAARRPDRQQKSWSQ
ARNT TACC3 PPI: disruptors of human ARNT/TACC3 interaction; Q9Y6A5; AlphaScreen His-ARNT PAS-B/GST-TACC3 binding, luminescence; TACC3 fragment carries E629A point mutation; inhibition, % at 9.99 µM; hit rate 0.66% among 390,000;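 active = mean inhibition of replicates at least 50% and at least half of replicates each reaching 50%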
Xi reactivation: activators of X-chromosome reactivation in mouse fibroblasts; activation, % at 7.58 µM; XiGFP mouse fibroblasts, % GFP-positive cells imaging, 3 d; cells co-treated with 5-aza-dC sensitizer; scaled so ellipticine positive control = 100%; hit rate 0.055% among 360,000; AID 743238;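 active = mean normalized replicate activation at least 10% and every replicate at or above 10%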
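Assay system: SV40-immortalized XiGFP fibroblast cells, line 68-5-11; buffer or medium: DMEM plus 5-aza-dC sensitizer; compound: one concentration, pinned; timing: compounds 3 days, fix/stain 15 min at room temperature; benchmarks: positive control ellipticine, 6 µM final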
NSD2 HMT inh: blocks human histone methyltransferase NSD2. AID 743445. hit rate 0.54% among 310,000. NSD2 peptide methylation, AlphaScreen, 120 min. O96028. inhibition, % at 12.5 µM; in the data active = inhibition above about 50%
SR-BI uptake up: activators of SR-BI mediated HDL lipid uptake; CHO ldlA[mSR-BI] cells, DiI-HDL uptake fluorescence, 3 h; 100 = double the neutral-control signal; activation, % at 12.5 µM; hit rate 0.096% among 320,000; AID 504775;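 active = mean replicate activation of at least 60% and every replicate at or above 60%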
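Material: SR-BI-overexpressing, LDLR-lacking CHO cells; schedule: compound exposure 3 h, 37 °C; reagent: DiI-labelled HDL at 10 µg/mL final; technique: bottom-read fluorescence, 550/595 nm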
SR-BI HDL uptake: mouse SR-BI HDL lipid transfer inhibition; ldlA[mSR-BI] CHO cells, DiI-HDL uptake fluorescence, 3 h; inhibition, % at 12.5 µM; hit rate 0.96% among 320,000; AID 488896;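 active = mean replicate inhibition of at least 70% and a set share of replicates each scoring 70 or more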
Numbers stand for hits; i = inactive; ? = inconclusive; nt = not tested or not shown. Hits are enriched below; roughly 2% of the tested compounds scored in any of these assays.

SMILES | sPLA2-III inh | ARNT TACC3 PPI | Xi reactivation | NSD2 HMT inh | SR-BI uptake up | SR-BI HDL uptake
Cc1ccc2oc3c(c(=O)c2c1)C(c1cccc(Cl)c1)N(CCCN1CCOCC1)C3=O (centres undefined) | i | i | i | nt | i | i
COc1cccc(NC(=O)c2sc3ncn(CC(=O)N4CCN(c5ccccn5)CC4)c(=O)c3c2C)c1 | i | i | i | nt | i | 79
COc1ccnc(CSC(N)=Nc2ccccc2OC)c1 | i | 62 | nt | i | i | i
CC(C)c1ccc2occ(-c3nn[nH]n3)c(=O)c2c1 | i | i | i | i | i | i
CCCn1nc(C(=O)Nc2nc(-c3ccccn3)cs2)c2ccccc2c1=O | i | 50 | i | i | i | i
CCc1nnc(NC(=O)C(NC(=O)c2ccccc2Cl)C(C)C)s1 (centres undefined) | i | i | i | i | i | i
Cc1ccc(-c2c(C(=O)N/N=C/c3cccs3)nnn2-c2nonc2N)cc1 | nt | i | nt | i | i | i
COc1ccc(N2CCN(Cc3nc4c(c(=O)n(C)c(=O)n4C)n3CCc3ccccc3)CC2)cc1 | i | i | i | nt | i | i
CCCc1c(C(=O)N/N=C/c2ccc(C)o2)nnn1-c1nonc1N | i | nt | i | i | nt | nt
COc1ccc(-c2c(-c3cc(OC)cc(OC)c3)n(C)c3ccc(-c4ccc5cc[nH]c5c4)cc23)cc1 | i | i | i | nt | i | 85.1
CN(C(=O)c1ccc(NC(=O)Cc2cccc(NC(=O)C3CCN(C(=O)CCc4ccccc4)CC3)c2)cc1)C1CCCC1 | i | i | i | nt | i | 71
Cc1cccc(C(=O)NNC(=O)c2ccc(-c3ccccc3)cc2)c1 | i | i | nt | i | i | 80
Cc1nn(Cc2ccccc2Cl)c(C)c1NC(=O)c1ccn(C)n1 | i | i | i | i | i | i
COc1cccc(/C=N/NC(=O)C[n+]2ccccc2)c1O | i | 67 | i | i | i | i
Cc1noc(C)c1S(=O)(=O)Nc1ccc2c(c1)C(=O)N([C@@H](C)CO)C[C@H](C)[C@@H](CN(C)C(=O)NC1CCCCC1)OCCCC[C@@H](C)O2 | nt | i | i | nt | nt | nt
Cc1cccc(C(=O)OCC(=O)Nc2ccccc2C(=O)NC2CC2)c1 | i | nt | i | i | i | i
O=C(O)c1cccc(Cn2c(Cl)c(/C=N/NC(=O)c3ccc(O)cc3)sc2=O)c1 | i | 41 | i | nt | nt | nt
Cc1cccc(N2CCc3c2nc2ccc(Br)cc2c3N)c1 | i | i | nt | i | i | 91
COc1ccccc1/C=C(\NC(=O)c1ccc(OC)c(OC)c1)C(=O)Nc1ccc([N+](=O)[O-])cc1 | i | i | i | i | i | i
CN(C)NC(=S)Nc1ccc2nc(-c3ccccn3)c(-c3ccccn3)nc2c1 | i | 73 | nt | i | i | i
CC(C)C[C@H]1CNC(=O)C(=O)N1C[C@H](Cc1ccc(O)cc1)NC(=O)CC12CC3CC(CC(C3)C1)C2 | i | nt | i | nt | nt | nt
O=C(O)c1cc2ccccc2cn1 | i | 77 | i | i | i | i
CCCC#Cc1ccc([C@H]2[C@@H](C#N)N(S(C)(=O)=O)[C@H]2CO)cc1 | nt | i | i | nt | nt | nt
CC1(C)CCCN(C(=O)c2coc(=O)c(Br)c2)C1 | i | i | nt | 114 | i | i
CC(C)c1ccc(-c2nc3c([nH]2)c(=O)n(C)c(=O)n3C)cc1 | i | i | nt | i | i | i
SMILES | sPLA2-III inh | ARNT TACC3 PPI | Xi reactivation | NSD2 HMT inh | SR-BI uptake up | SR-BI HDL uptake
O=C(NC(=S)Nc1nc(-c2ccc(Br)cc2)cs1)c1ccco1 | i | i | i | i | i | i
O=C(NCCCCNC(=O)c1ccccc1F)c1ccccc1F | i | i | i | i | i | 75
O=C(CSc1nnc(NC2CCCCC2)s1)Nc1ccc2c(c1)C(=O)c1ccccc1C2=O | i | nt | i | i | i | 73
Cc1nc(NC(=O)c2ccco2)sc1-c1csc(Nc2ccc(Cl)cc2Cl)n1 | i | nt | i | nt | i | ?
Cn1c(=O)c2c(nc3sccn32)n(C)c1=O | i | i | nt | i | 69 | i
CCN(CC)CC(O)Cn1c(C)c(-c2ccccc2)c2cc([N+](=O)[O-])ccc21 (centres undefined) | i | i | i | i | i | 89
O=C1[C@H]2[C@@H](c3ccc(C(F)(F)F)cc3)N[C@]3(CCCN(Cc4ccc(F)cc4)C3=O)[C@H]2C(=O)N1Cc1ccccc1 | i | nt | i | nt | nt | nt
CCOc1ccccc1C=NNC(=O)CCCCC(=O)NN=Cc1ccccc1OCC | i | nt | i | i | i | 81
COc1ccc(NC(=O)c2cccc(S(=O)(=O)N3CCCC3)c2)cc1OC | i | i | i | i | i | i
COc1cc(-c2noc(C)c2/C=C/c2ccc(OC(C)=O)cc2)cc(OC)c1OC | i | i | i | nt | i | 75
COc1ccc(-c2nc(NC(=O)c3ccccc3)sc2-c2ccc([N+](=O)[O-])cc2)cc1 | i | i | i | i | i | 79
O=C(N[C@H]1CC[C@@H](CCn2cc(C3(O)CCCC3)nn2)O[C@@H]1CO)C1CC1 | nt | i | i | nt | nt | nt
COc1ccc(CCNC(=O)c2ccc(-c3cccc([N+](=O)[O-])c3)o2)cc1OC | i | i | i | i | i | 72
COc1ccc(NC(=O)COc2ccc(C(=O)NCc3cccnc3)cc2OC)cc1 | i | i | i | i | i | i
CCC(=O)N(C1=C(NC(C)C)C(=O)c2ccccc2C1=O)C(C)C | i | nt | i | 70 | i | i
O=C(N/N=C/c1cccc([N+](=O)[O-])c1)c1ccc(COc2ccccc2-c2ccccc2)cc1 | i | i | i | i | i | 74
O=C(NCCCN1CCCC1=O)c1ccc2c(c1)OCO2 | i | i | nt | i | i | i
CC(=O)N(C)C[C@@H]1Oc2cc(C#CC3CCCCC3)ccc2S(=O)(=O)N([C@@H](C)CO)C[C@H]1C | nt | i | i | nt | nt | nt
Cc1ccc(OCC(=O)N/N=C/c2cccc3cccnc23)cc1 | i | 64 | i | i | i | i
CCCCNC(=O)Cn1c(=O)c2c(ncn2CCC(C)C)n(Cc2ccccc2)c1=O | i | i | i | i | nt | nt
C[C@@H]1CN([C@@H](C)CO)C(=O)Cc2cc(NC(=O)Cc3cn(C)c4ccccc34)ccc2O[C@@H]1CN(C)Cc1ccc(Oc2ccccc2)cc1 | nt | i | i | nt | nt | nt
CCNc1nc(NCC)nc(N(C)N)n1 | i | 70 | nt | i | i | i
N#C/C(=C\Nc1ccccc1SC(F)(F)F)c1nc(-c2ccccc2)cs1 | i | nt | i | i | i | i
COc1cccc(-c2nc(CS(=O)(=O)CC(=O)N3CCN(C4CCCCC4)CC3)c(C)o2)c1 | i | i | i | nt | i | 75.1
COc1ccc(NC(=O)NS(=O)(=O)c2ccc(C)cc2)cc1OC | i | i | i | i | i | i
COCc1cc(C)nc(OCC(=O)N/N=C/c2cccc(OC)c2)c1C#N | i | i | nt | i | i | i
CCc1ccc(-n2cc(-c3ccc([N+](=O)[O-])cc3)[nH]c2=S)cc1 | i | i | i | i | i | i
CC1CCCC(NC(=O)c2nn(C)c3c2CS(=O)(=O)c2ccccc2-3)C1C (centres undefined) | i | i | i | i | i | i
